Test results from ChEMBL document CHEMBL3286209, “Synthesis and biological activities of novel pleuromutilin derivatives with a substituted thiadiazole moiety as potent drug-resistant bacteria inhibitors” (J Med Chem, 2014).
In brackets after ≈: the same amount, converted by molar mass.

Tests used:
Streptococcus agalactiae [1] = experiment: Antibacterial activity against Streptococcus agalactiae after 48 hrs by agar dilution method; type: functional
Summary of the method: (§1)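 Agar dilution per NCCLS on Mueller–Hinton agar; compound in DMSO/water, 2-fold serial dilutions in distilled water, 2 mL dilution mixed into 18 mL hot agar. Clinical isolates from blood slants, adjusted to about 10⁵−10⁶ cfu/mL in 0.90% saline; 10 μL spotted. Incubated 36.5 °C for 48 h; MIC = lowest concentration giving complete growth inhibition. Triplicate runs.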

Staphylococcus aureus [2] = experiment: Antibacterial activity against methicillin-resistant Staphylococcus aureus at 320 ug/ml after 24 hrs by Oxford cup assay; type: functional; details: read-out: IZ
Summary of the method: (§2)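 Oxford cup diffusion using clinical isolates. Inocula are made in 0.9% saline to a McFarland standard and spread on nutrient agar. […] Inhibition zone diameter is measured after 24 h at 37 °C. Run in triplicate.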

[3] = Tmax in Sprague-Dawley rat at 5 mg/kg, iv; type: ADME, organism-based; design: dose 5 mg/kg, route intravenous; details: in vivo
Summary of the method: (§3)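 Male SD rats, 220−250 g, 6−8 weeks old, n = 3, fasted overnight and for 6 h after dosing. Dosed in 5% Tween in water, 5 mg/kg iv or 15 mg/kg po. Serial retrobulbar blood samples into EDTA-K₂ tubes; plasma levels by HPLC. Parameters from mean plasma concentration by noncompartmental analysis.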

Escherichia coli [4] = experiment: Antibacterial activity against Escherichia coli after 48 hrs by agar dilution method; type: functional; summary of the method: as §1
Escherichia coli [5] = experiment: Antibacterial activity against Escherichia coli at 160 ug/ml after 24 hrs by Oxford cup assay; type: functional; details: read-out: IZ
Summary of the method: (§4)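 Oxford cup diffusion: saline inoculum set by McFarland standard, spread on nutrient agar plates. […] Inhibition zone measured after 24 h at 37 °C; triplicate.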

[6] = AUC (0 to infinity) in Sprague-Dawley rat at 5 mg/kg, iv; type: ADME, organism-based; design: time infinity, dose 5 mg/kg, route intravenous; details: plasma; summary of the method: as §3
[7] = Cmax in Sprague-Dawley rat at 15 mg/kg, po; type: ADME, organism-based; design: dose 15 mg/kg, route oral; details: in vivo; summary of the method: as §3
Staphylococcus aureus [8] = experiment: Antibacterial activity against methicillin-resistant Staphylococcus aureus at 160 ug/ml after 24 hrs by Oxford cup assay; type: functional; details: read-out: IZ; summary of the method: as §2
Escherichia coli [9] = experiment: Antibacterial activity against Escherichia coli at 320 ug/ml after 24 hrs by Oxford cup assay; type: functional; details: read-out: IZ; summary of the method: as §4
[10] = test system: Staphylococcus epidermidis; experiment: Antibacterial activity against methicillin-resistant Staphylococcus epidermidis at 320 ug/ml after 24 hrs by Oxford cup assay; type: functional; details: read-out: IZ; summary of the method: as §2
[11] = Clearance in Sprague-Dawley rat at 5 mg/kg, iv; type: ADME, organism-based; design: dose 5 mg/kg, route intravenous; details: in vivo; summary of the method: as §3
[12] = Volume of distribution at steady state in Sprague-Dawley rat at 5 mg/kg, iv; type: ADME, organism-based; design: dose 5 mg/kg, route intravenous; details: in vivo, read-out: Vdss; summary of the method: as §3
Rattus norvegicus = experiment: Volume of distribution at steady state in Sprague-Dawley rat at 15 mg/kg, po; type: ADME, organism-based; design: dose 15 mg/kg, route oral; details: in vivo; summary of the method: as §3
[13] = Mean residence time in Sprague-Dawley rat at 5 mg/kg, iv; type: ADME, organism-based; design: dose 5 mg/kg, route intravenous; details: in vivo; summary of the method: as §3
Streptococcus agalactiae [14] = experiment: Antibacterial activity against Streptococcus agalactiae at 160 ug/ml after 24 hrs by Oxford cup assay; type: functional; details: read-out: IZ; summary of the method: as §4
[15] = test system: Staphylococcus epidermidis; experiment: Antibacterial activity against methicillin-resistant Staphylococcus epidermidis at 160 ug/ml after 24 hrs by Oxford cup assay; type: functional; details: read-out: IZ; summary of the method: as §2
[16] = Elimination half life in Sprague-Dawley rat at 5 mg/kg, iv; type: ADME, organism-based; design: dose 5 mg/kg, route intravenous; details: in vivo, read-out: beta t1/2 (converted); summary of the method: as §3
[17] = Mean residence time in Sprague-Dawley rat at 15 mg/kg, po; type: ADME, organism-based; design: dose 15 mg/kg, route oral; details: in vivo; summary of the method: as §3
[18] = Oral bioavailability in Sprague-Dawley rat at 15 mg/kg; type: ADME, organism-based; details: in vivo; summary of the method: as §3
[19] = Cmax in Sprague-Dawley rat at 5 mg/kg, iv; type: ADME, organism-based; design: dose 5 mg/kg, route intravenous; details: in vivo; summary of the method: as §3
Streptococcus agalactiae [20] = experiment: Antibacterial activity against Streptococcus agalactiae at 320 ug/ml after 24 hrs by Oxford cup assay; type: functional; details: read-out: IZ; summary of the method: as §4
[21] = test system: Staphylococcus epidermidis; experiment: Antibacterial activity against methicillin-resistant Staphylococcus epidermidis after 48 hrs by agar dilution method; type: functional
Summary of the method: (§5)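 Agar dilution per NCCLS using clinical isolates. Compound DMSO/water solutions are 2-fold serially diluted in water, then mixed 1:10 into hot Mueller–Hinton agar. Inocula come from blood slants, adjusted to about 10⁵−10⁶ cfu/mL in 0.90% saline, and spotted at 10 μL. Plates incubated at 36.5 °C for 48 h. MIC is the lowest concentration giving complete growth inhibition. Run in triplicate at pH 7.40.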

[22] = Tmax in Sprague-Dawley rat at 15 mg/kg, po; type: ADME, organism-based; design: dose 15 mg/kg, route oral; details: in vivo; summary of the method: as §3
Staphylococcus aureus [23] = experiment: Antibacterial activity against methicillin-resistant Staphylococcus aureus after 48 hrs by agar dilution method; type: functional; summary of the method: as §5
[24] = Clearance in Sprague-Dawley rat at 15 mg/kg, po; type: ADME, organism-based; design: dose 15 mg/kg, route oral; details: in vivo; summary of the method: as §3
[25] = Elimination half life in Sprague-Dawley rat at 15 mg/kg, po; type: ADME, organism-based; design: dose 15 mg/kg, route oral; details: in vivo, read-out: beta t1/2 (converted); summary of the method: as §3
[26] = AUC (0 to infinity) in Sprague-Dawley rat at 15 mg/kg, po; type: ADME, organism-based; design: time infinity, dose 15 mg/kg, route oral; details: plasma; summary of the method: as §3
[27] = Oral bioavailability in duck; type: ADME, organism-based; details: anas platyrhynchos, in vivo
[28] = Oral bioavailability in chicken; type: ADME, organism-based, Gallus gallus; details: in vivo

SMILES	MIC (Streptococcus agalactiae [1])	zone of inhibition at 320 µg/mL (Staphylococcus aureus [2])	Tmax [3]	MIC (Escherichia coli [4])	zone of inhibition at 160 µg/mL (Escherichia coli [5])	AUC(0-inf) [6]	Cmax [7]	zone of inhibition at 160 µg/mL (Staphylococcus aureus [8])	zone of inhibition at 320 µg/mL (Escherichia coli [9])	zone of inhibition at 320 µg/mL [10]	clearance [11]	Vd [12]	Vdss (Rattus norvegicus)	MRT [13]	zone of inhibition at 160 µg/mL (Streptococcus agalactiae [14])	zone of inhibition at 160 µg/mL [15]	half-life [16]	zone of inhibition at 320 µg/mL (Streptococcus agalactiae [20])	MIC [21]	MIC (Staphylococcus aureus [23])	further results
C=C[C@]1(C)C[C@@H](OC(=O)CSc2nnc(N)s2)[C@]2(C)[C@H](C)CC[C@]3(CCC(=O)[C@H]32)[C@@H](C)[C@@H]1O	0.25 µg/mL (≈ 0.506 µM)	15.6 mm	4.8 min	8 µg/mL (≈ 16.2 µM)	12.4 mm	15400 ng·h/mL	3070 ng/mL	13 mm	14.3 mm	15.2 mm	5.41 mL/min/kg	0.92 L/kg	5.14 L/kg	2.84 h	15 mm	12.8 mm	204 min	17.3 mm	1 µg/mL (≈ 2.03 µM)	0.5 µg/mL (≈ 1.01 µM)	MRT [17]: 8.42 h; bioavailability [18]: 35.8%; Cmax [19]: 13600 ng/mL; Tmax [22]: 45 min; CL/F [24]: 10.2 mL/min/kg; half-life [25]: 364 min; AUC(0-inf) [26]: 24600 ng·h/mL
C=C[C@]1(C)C[C@@H](OC(=O)CSC(C)(C)CNC(=O)[C@H](N)C(C)C)[C@]2(C)[C@H](C)CC[C@]3(CCC(=O)[C@H]32)[C@@H](C)[C@@H]1O [VALNEMULIN]	–	–	–	–	–	–	–	–	–	–	–	–	–	–	–	–	–	–	–	–	bioavailability [27]: 36.7%; bioavailability [28]: 74%
C=C[C@]1(C)C[C@@H](OC(=O)CSc2nnc(NC(=O)CN3CCN(C)CC3)s2)[C@]2(C)[C@H](C)CC[C@]3(CCC(=O)[C@H]32)[C@@H](C)[C@@H]1O	8 µg/mL (≈ 12.6 µM)	12 mm	–	16 µg/mL (≈ 25.2 µM)	10.6 mm	–	–	11 mm	11.2 mm	13.1 mm	–	–	–	–	11.2 mm	10.7 mm	–	12.6 mm	4 µg/mL (≈ 6.31 µM)	8 µg/mL (≈ 12.6 µM)	–
C=C[C@]1(C)C[C@@H](OC(=O)CSc2nnc(NC(=O)CN3CCCCC3)s2)[C@]2(C)[C@H](C)CC[C@]3(CCC(=O)[C@H]32)[C@@H](C)[C@@H]1O	0.5 µg/mL (≈ 0.808 µM)	18.8 mm	4.8 min	16 µg/mL (≈ 25.9 µM)	11.7 mm	14100 ng·h/mL	4650 ng/mL	13.8 mm	13.3 mm	17.4 mm	5.9 mL/min/kg	1.02 L/kg	4.91 L/kg	2.88 h	13.5 mm	14.5 mm	233 min	17.7 mm	1 µg/mL (≈ 1.62 µM)	0.5 µg/mL (≈ 0.808 µM)	MRT [17]: 7.91 h; bioavailability [18]: 39.7%; Cmax [19]: 11300 ng/mL; Tmax [22]: 45 min; CL/F [24]: 10.4 mL/min/kg; half-life [25]: 359 min; AUC(0-inf) [26]: 24100 ng·h/mL
